{"data": "Measured values collected from several papers", "P2RY14": "P2Y purinoceptor 14 (P2RY14, Homo sapiens, UniProt Q15391)", "Nuclear receptor subfamily 4 group A member 2": "Nuclear receptor subfamily 4 group A member 2 (Homo sapiens, UniProt P43354)", "ADRA1B": "Alpha-1B adrenergic receptor (ADRA1B, Homo sapiens, UniProt P35368)", "note": "Each line is one published result; the experiments were not run side by side."}
{"Structure (SMILES)": "O=c1c(O[C@@H]2O[C@H](CO)[C@H](O)[C@H](O)[C@H]2O)c(-c2ccc(O)c(O)c2)oc2cc(O)cc(O)c12", "target": "Sortase B (srtB, Staphylococcus aureus, UniProt Q2FZE3)", "test": "binding, SPR", "endpoint": "Kd", "result": "198000 nM"}
{"Structure (SMILES)": "O=C(O)c1cc(-c2ccc(-n3cc(CCOP(=O)(O)O)nn3)cc2)c2ccc(-c3ccc(C(F)(F)F)cc3)cc2c1", "target": "P2RY14", "test": "ligand displacement in cells, flow cytometry", "endpoint": "Ki", "result": "779 nM"}
{"Structure (SMILES)": "Cc1onc(-c2ccccc2)c1-c1ccc(S(N)(=O)=O)cc1", "target": "Nuclear receptor subfamily 4 group A member 2", "test": "binding, ITC", "endpoint": "Kd", "result": "1200 nM"}
{"Structure (SMILES)": "O=C(O)c1cc(-c2ccc(-n3cc(CCO)nn3)cc2)c2ccc(-c3ccc(C(F)(F)F)cc3)cc2c1", "target": "P2RY14", "test": "ligand displacement in cells, flow cytometry", "endpoint": "Ki", "result": "89 nM"}
{"Structure (SMILES)": "CCN(CC)CCCC(C)Nc1ccnc2cc(Cl)ccc12 (stereo not drawn)", "target": "Nuclear receptor subfamily 4 group A member 2", "test": "binding, ITC", "endpoint": "Kd", "result": "6800 nM"}
{"Structure (SMILES)": "Nc1ncnc2c1ncn2[C@@H]1O[C@H](COP(=O)(O)OP(=O)(O)OP(=O)(O)O)[C@@H](O)[C@H]1O", "target": "P2X purinoceptor 7 (P2RX7, Homo sapiens, UniProt Q99572)", "test": "binding, SPR", "endpoint": "Kd", "result": "224000 nM"}
{"Structure (SMILES)": "O=C(O)c1cc(-c2ccc(-n3nncc3CCOP(=O)(O)O)cc2)c2ccc(-c3ccc(C(F)(F)F)cc3)cc2c1", "target": "P2RY14", "test": "ligand displacement in cells, flow cytometry", "endpoint": "Ki", "result": "91.3 nM"}
{"Structure (SMILES)": "Cc1cc(Oc2ncccc2CN2CCN(c3ccccc3C#N)CC2)ccc1-c1c(C)c(=O)[nH]c(=O)n1C", "target": "ADRA1B", "test": "ligand displacement, radioligand", "endpoint": "Ki", "result": "464 nM"}
{"Structure (SMILES)": "CCN(CC)Cc1cc(Nc2ccnc3cc(Cl)ccc23)ccc1O", "target": "Nuclear receptor subfamily 4 group A member 2", "test": "binding, ITC", "endpoint": "Kd", "result": "2700 nM"}
{"Structure (SMILES)": "COc1ccccc1N1CCN(Cc2cccnc2Oc2ccc(-c3c(C)c(=O)[nH]c(=O)n3C)c(C)c2)CC1", "target": "ADRA1B", "test": "ligand displacement, radioligand", "endpoint": "Ki", "result": "1390 nM"}
{"Structure (SMILES)": "CCCCCCCCC(=O)c1cc(O)c(O)c(O)c1", "target": "Nuclear receptor subfamily 4 group A member 2", "test": "binding, ITC", "endpoint": "Kd", "result": "3400 nM"}
{"Structure (SMILES)": "Cc1cc(Oc2ncccc2CN2CCN(c3ccc(Cl)cc3)CC2)ccc1-c1c(C)c(=O)[nH]c(=O)n1C", "target": "ADRA1B", "test": "ligand displacement, radioligand", "endpoint": "Ki", "result": "2590 nM"}
{"Structure (SMILES)": "O=C(O)c1cc(-c2ccc(-c3ccncc3)cc2)c2ccc(-c3ccc(C(F)(F)F)cc3)cc2c1", "target": "P2RY14", "test": "ligand displacement in cells, flow cytometry", "endpoint": "Ki", "result": "23.7 nM"}
{"Structure (SMILES)": "Cc1cc(Oc2ncccc2CN2CCN(c3cccc(C)c3C)CC2)ccc1-c1c(C)c(=O)[nH]c(=O)n1C", "target": "ADRA1B", "test": "ligand displacement, radioligand", "endpoint": "Ki", "result": "4420 nM"}
{"Structure (SMILES)": "O=C(O)c1cc(-c2ccc(-c3c[nH]nn3)cc2)c2ccc(-c3ccc(C(F)(F)F)cc3)cc2c1", "target": "P2RY14", "test": "ligand displacement in cells, flow cytometry", "endpoint": "Ki", "result": "2.15 nM"}
